Activity calls are given as the source filed them. No cut-off for these calls is given here.
Legend:
[1] = biological target: T1, ATP-dependent translocase ABCB1 (Homo sapiens, UniProt P08183); assay: Stimulation of human ABCB1 ATPase activity expressed in high-five insect cell membrane vesicles assessed as compound concentration required for 50% stimulation by colorimetric analysis; details: read-out: Activity
Procedure, shortened: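 Vanadate-sensitive ABCB1 ATPase activity in High Five insect cell membrane vesicles, measured with a commercial ATPase kit under a modified protocol; compound tested across 0-40 µM; maximal fold stimulation and concentration giving 50% stimulation derived.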

[2] = biological target: Multidrug resistance-associated protein 1 (Homo sapiens, UniProt P33527); assay: Inhibition of ABCC1 (unknown origin) expressed in HEK293 cells assessed as potentiation of vincristine-induced cytotoxicity by measuring fold reduction in vincristine IC50 at 1 uM preincubated for 4 hrs followed by vincristine addition measured after 72 hrs by MTT assay; format: cell-based
Procedure, shortened: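 KB-CV60 and HEK293/ABCC1 cells (transfected line kept in 2 mg/mL G418) given graded vincristine with or without modulator for 72 h; MK571 25 µM reference; viability by MTT read at 490 nm. IC50 from three independent repeats, mean ± SD; reversal fold = vincristine IC50 ratio without/with modulator.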

[3] = biological target: T1, ATP-dependent translocase ABCB1; assay: Inhibition of ABCB1 in human SW620/AD300 cells assessed as intracellular accumulation of paclitaxel up to 4 uM treated at 2 hrs post paclitaxel treatment for 30 mins in paclitaxel free medium by HPLC analysis; format: cell-based; details: 0.5 h
Procedure, shortened: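 Equal numbers of SW620/AD300 cells loaded with 6 µg/mL paclitaxel 2 h, then held in paclitaxel-free medium with or without compound 30 min at 37℃; cells harvested, disrupted by ultrasound, extracted with ethyl acetate and paclitaxel quantified by HPLC.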

SW620/AD300 [4] = assay: Effect on subcellular localization of ABCB1 in human SW620/AD300 cells at 2 uM after 48 hrs by Hoechst 33258 staining-based immunofluorescence assay; format: functional, cell-based
Procedure, shortened: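 About 1×10^4 cells on coverslips incubated with compound 48 h, fixed in 4% paraformaldehyde ≥20 min, blocked 2 h in PBS with 5% BSA, anti-ABCB1 primary overnight at 4℃, Alexa Fluor 488 anti-goat secondary 2 h, nuclei stained with Hoechst 33258 20 min; imaged by laser scanning confocal microscopy.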

[5] = biological target: T1, ATP-dependent translocase ABCB1; assay: Binding affinity to ABCB1 in human SW620/AD300 cells assessed as thermal stabilization preincubated for 30 mins followed by incubation at 40 to 61 degC for 3 mins by CETSA; format: cell-based; details: 0.05 h
Procedure, shortened: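 SW620/AD300 cells lysed by three liquid-nitrogen freeze-thaw cycles; ultracentrifuged supernatant split into compound-treated and solvent-control portions, incubated 30 min at 37℃, aliquoted and heated 3 min at 40, 43, 46, 49, 52, 55, 58 or 61℃; remaining ABCB1 or ABCC1 detected by western blotting.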

SW620/AD300 [6] = assay: Antitumor activity against ABCB1 overexpressing human SW620/AD300 cells xenografted in BALB/c nude mouse assessed as reduction in tumor volume at 20 mg/kg/day, po cotreated with 5 mg/kg, ip paclitaxel measured after 21 days; format: functional, organism-based
Procedure, shortened: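 Female BALB/c nude mice (18-20 g, 5-6 weeks) bearing SW620/AD300 xenografts; grouping once tumours reached 100 mm3: saline vehicle […] ip, paclitaxel 5 mg/kg every 3 days ip, test agent 20 mg/kg/day orally, or the combination. Body weight and tumour volume recorded every 2 days over 21 days; tumours excised and weighed at end.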

Cytochrome P450 3A4 = Cytochrome P450 3A4 (Homo sapiens, UniProt P08684); assay: Inhibition of recombinant human CYP3A4 in presence of NADPH generating system by fluorescence assay; format: ADME
SW620/AD300 [7] = assay: Effect on ABCB1 expression in human SW620/AD300 cells up to 4 uM after 48 hrs by Western blot analysis; format: functional, cell-based
Procedure, shortened: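 SW620/AD300 cells exposed to compound at 0, 1, 2 or 4 µM for 48 h, lysed, ultracentrifuged, protein quantified by BCA; equal protein run on SDS-PAGE, wet-transferred to nitrocellulose, primary antibody overnight at 4℃, secondary 2 h at room temperature, enhanced chemiluminescence detection; GAPDH as loading control.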

T1 sequence (P08183 whole entry): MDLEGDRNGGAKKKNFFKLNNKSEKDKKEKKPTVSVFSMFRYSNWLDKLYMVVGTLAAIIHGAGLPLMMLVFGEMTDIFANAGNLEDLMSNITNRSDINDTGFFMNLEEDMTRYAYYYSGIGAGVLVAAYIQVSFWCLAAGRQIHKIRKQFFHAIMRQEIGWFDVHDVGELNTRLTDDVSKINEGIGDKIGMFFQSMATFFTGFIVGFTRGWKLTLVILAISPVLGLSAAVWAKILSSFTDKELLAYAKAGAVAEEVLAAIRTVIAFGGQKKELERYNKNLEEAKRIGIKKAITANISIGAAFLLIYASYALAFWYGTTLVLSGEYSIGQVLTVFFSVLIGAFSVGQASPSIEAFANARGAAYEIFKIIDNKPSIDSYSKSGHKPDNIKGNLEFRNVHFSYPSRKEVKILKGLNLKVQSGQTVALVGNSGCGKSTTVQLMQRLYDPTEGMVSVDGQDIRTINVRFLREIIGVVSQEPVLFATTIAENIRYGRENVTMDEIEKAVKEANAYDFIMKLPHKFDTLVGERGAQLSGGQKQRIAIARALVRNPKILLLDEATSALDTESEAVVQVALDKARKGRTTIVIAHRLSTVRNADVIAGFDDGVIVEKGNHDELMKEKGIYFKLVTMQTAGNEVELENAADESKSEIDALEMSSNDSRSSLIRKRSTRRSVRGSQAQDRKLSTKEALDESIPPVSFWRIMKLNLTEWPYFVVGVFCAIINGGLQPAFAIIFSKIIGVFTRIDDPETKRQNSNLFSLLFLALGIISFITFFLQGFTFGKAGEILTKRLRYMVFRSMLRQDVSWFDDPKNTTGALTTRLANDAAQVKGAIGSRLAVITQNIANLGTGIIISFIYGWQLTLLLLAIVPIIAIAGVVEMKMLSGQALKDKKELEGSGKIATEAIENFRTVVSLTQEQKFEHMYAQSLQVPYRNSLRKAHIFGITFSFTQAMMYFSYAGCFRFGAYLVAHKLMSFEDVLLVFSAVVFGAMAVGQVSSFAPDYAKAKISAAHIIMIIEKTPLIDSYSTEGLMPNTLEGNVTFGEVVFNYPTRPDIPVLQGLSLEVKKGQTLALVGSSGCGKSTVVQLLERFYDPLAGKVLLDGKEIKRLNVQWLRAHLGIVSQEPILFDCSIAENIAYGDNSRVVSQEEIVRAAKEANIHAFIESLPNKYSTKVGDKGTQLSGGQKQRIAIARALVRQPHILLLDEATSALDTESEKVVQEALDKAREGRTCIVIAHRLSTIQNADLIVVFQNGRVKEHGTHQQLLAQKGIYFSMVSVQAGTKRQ
Sequence of Cytochrome P450 3A4 (P08684 whole entry): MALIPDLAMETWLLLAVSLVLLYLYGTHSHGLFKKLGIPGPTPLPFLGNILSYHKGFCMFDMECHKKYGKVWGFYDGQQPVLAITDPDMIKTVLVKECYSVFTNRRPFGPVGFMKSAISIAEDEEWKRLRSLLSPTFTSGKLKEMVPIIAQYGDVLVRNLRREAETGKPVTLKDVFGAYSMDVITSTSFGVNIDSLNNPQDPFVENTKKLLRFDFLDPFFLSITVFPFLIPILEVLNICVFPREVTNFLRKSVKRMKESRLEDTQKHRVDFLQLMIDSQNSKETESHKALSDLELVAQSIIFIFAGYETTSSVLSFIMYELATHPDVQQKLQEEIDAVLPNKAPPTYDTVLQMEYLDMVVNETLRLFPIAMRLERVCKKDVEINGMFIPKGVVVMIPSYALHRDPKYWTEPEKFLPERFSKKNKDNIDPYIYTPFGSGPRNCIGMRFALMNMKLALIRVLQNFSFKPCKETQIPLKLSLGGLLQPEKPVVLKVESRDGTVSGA
Sequence of Multidrug resistance-associated protein 1 (P33527 whole entry): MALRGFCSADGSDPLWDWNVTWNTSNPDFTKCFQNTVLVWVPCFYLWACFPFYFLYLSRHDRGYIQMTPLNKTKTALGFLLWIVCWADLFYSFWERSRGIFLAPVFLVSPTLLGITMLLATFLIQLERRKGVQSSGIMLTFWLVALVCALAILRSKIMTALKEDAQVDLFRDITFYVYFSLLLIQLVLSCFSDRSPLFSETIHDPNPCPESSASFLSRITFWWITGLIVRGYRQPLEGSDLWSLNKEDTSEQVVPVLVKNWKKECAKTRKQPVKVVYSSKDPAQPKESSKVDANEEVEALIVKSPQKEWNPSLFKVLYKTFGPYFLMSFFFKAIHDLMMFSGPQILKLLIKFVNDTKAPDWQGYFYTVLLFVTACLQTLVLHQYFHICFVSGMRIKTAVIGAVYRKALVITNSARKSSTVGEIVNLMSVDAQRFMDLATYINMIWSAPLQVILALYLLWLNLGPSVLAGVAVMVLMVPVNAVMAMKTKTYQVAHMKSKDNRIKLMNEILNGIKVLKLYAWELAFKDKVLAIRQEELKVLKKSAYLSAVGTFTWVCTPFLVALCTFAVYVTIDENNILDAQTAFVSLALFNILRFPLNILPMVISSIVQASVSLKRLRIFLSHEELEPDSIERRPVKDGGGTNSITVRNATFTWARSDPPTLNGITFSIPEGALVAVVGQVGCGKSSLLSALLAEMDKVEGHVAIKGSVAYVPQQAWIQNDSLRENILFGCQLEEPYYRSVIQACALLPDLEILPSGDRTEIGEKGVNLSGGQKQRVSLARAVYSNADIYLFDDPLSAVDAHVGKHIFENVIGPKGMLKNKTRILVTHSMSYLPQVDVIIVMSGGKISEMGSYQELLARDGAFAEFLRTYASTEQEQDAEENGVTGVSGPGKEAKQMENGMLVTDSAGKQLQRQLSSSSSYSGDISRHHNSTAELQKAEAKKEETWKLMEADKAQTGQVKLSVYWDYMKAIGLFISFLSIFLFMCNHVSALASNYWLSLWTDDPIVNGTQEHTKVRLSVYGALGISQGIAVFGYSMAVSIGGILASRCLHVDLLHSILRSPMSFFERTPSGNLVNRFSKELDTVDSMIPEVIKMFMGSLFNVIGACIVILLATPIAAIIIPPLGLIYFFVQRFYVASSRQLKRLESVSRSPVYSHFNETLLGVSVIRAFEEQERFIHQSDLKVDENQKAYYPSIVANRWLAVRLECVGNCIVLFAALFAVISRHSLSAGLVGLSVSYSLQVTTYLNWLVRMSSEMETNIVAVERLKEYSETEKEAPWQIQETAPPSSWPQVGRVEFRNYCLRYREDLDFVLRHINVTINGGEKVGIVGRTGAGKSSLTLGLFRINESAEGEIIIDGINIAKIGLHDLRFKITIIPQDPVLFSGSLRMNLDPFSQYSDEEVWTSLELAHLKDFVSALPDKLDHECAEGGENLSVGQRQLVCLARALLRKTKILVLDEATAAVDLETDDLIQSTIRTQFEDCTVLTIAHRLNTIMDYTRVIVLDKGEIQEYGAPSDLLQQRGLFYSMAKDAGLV

## COc1cc(-c2nc(SCC(=O)NC(=O)Nc3ccccn3)nc(Nc3cccc(Cl)c3)c2C#N)cc(OC)c1OC
[1]
  EC50: 0.97 µM
[2]
  fold change (FC): 1.14
[3]
  inhibition (INH): Active
SW620/AD300 [4]
  Activity: inactive
[5]
  Activity: Active
SW620/AD300 [6]
  Activity: Active
Cytochrome P450 3A4
  IC50: 17.2 µM
SW620/AD300 [7]
  Activity: inactive
